# The source made the active and inactive calls.
# Test system: Mus musculus
# Test: Neurotoxicity in ip dosed Swiss albino mouse assessed as minimum drug concentration required for falling off the rotarod by half or more of mouse after 4 hrs by rotarod test
# Type: toxicity, organism-based
# Conditions: in vivo
# Method in brief: (§1)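 Rotarod test in male Swiss albino mice (18–25 g) after i.p. dosing at 30, 100 and 300 mg/kg, read at 0.5 and 4 h. Mice falling within 30 s in a pre-check were excluded. Neurotoxicity was scored as the minimum dose at which half or more of the mice fell off the rod.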
row,Compound,Activity
1,CCC1(c2ccccc2)C(=O)NC(=O)NC1=O [PHENOBARBITAL],300 mg/kg
2,O=C(N/N=C/c1ccc(Br)cc1)Nc1nc2c(ccc3ccccc32)s1,300 mg/kg
3,COc1cc(/C=N/NC(=O)Nc2nc3c(ccc4ccccc43)s2)ccc1O,100 mg/kg
4,O=C(N/N=C/c1ccccc1[N+](=O)[O-])Nc1nc2c(ccc3ccccc32)s1,100 mg/kg
5,O=C(N/N=C/c1ccccc1)Nc1nc2c(ccc3ccccc32)s1,300 mg/kg
6,O=C1NC(=O)C(c2ccccc2)(c2ccccc2)N1 [PHENYTOIN],100 mg/kg

# Test system: Mus musculus
# Test: Neurotoxicity in Swiss albino mouse at 300 mg/kg, ip after 0.5 hrs by rotarod test
# Type: toxicity, organism-based
# Parameters: dose 300 mg/kg, route intraperitoneal
# Conditions: in vivo
# Method in brief: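 Male Swiss albino mice (18-25 g) received the compound i.p. at 30, 100 or 300 mg/kg and were tested on the rotarod 0.5 and 4 h later. Mice were pre-checked, and any that fell off within 30 s were excluded. Neurotoxicity was scored as falling off the rod. The value is the minimum dose affecting half or more of the mice.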
row,Compound,Activity
1,CCCC(CCC)C(=O)O [VALPROIC ACID],Non-toxic
2,O=C(N/N=C/c1ccccc1[N+](=O)[O-])Nc1nc2c(ccc3ccccc32)s1,Non-toxic
3,CCC1(C)CC(=O)NC1=O (stereo not given) [ETHOSUXIMIDE],Non-toxic

# Test system: Mus musculus
# Test: Toxicity to Swiss albino mouse assessed as mortality following tonic extension at 300 mg/kg, ip after 4 hrs
# Type: organism-based
# Parameters: dose 300 mg/kg, route intraperitoneal
# Conditions: in vivo
row,Compound,Activity
1,COc1ccc(OC)c(/C=N/NC(=O)Nc2nc3c(ccc4ccccc43)s2)c1,Toxic

# Test system: Mus musculus
# Test: Neurotoxicity in ip dosed Swiss albino mouse assessed as minimum drug concentration required for falling off the rotarod by half or more of mouse after 0.5 hrs by rotarod test
# Type: toxicity, organism-based
# Conditions: in vivo
# Method in brief: as §1
row,Compound,Activity
1,C/C(=N\NC(=O)Nc1nc2c(ccc3ccccc32)s1)c1ccccc1,100 mg/kg
2,O=C(N/N=C/c1ccccc1Cl)Nc1nc2c(ccc3ccccc32)s1,300 mg/kg
3,CCC1(c2ccccc2)C(=O)NC(=O)NC1=O [PHENOBARBITAL],100 mg/kg
4,COc1ccc(OC)c(/C=N/NC(=O)Nc2nc3c(ccc4ccccc43)s2)c1,300 mg/kg
5,O=C(N/N=C/c1ccc(Br)cc1)Nc1nc2c(ccc3ccccc32)s1,100 mg/kg
6,COc1cc(/C=N/NC(=O)Nc2nc3c(ccc4ccccc43)s2)ccc1O,300 mg/kg
7,O=C(N/N=C/c1ccccc1)Nc1nc2c(ccc3ccccc32)s1,100 mg/kg
8,O=C1NC(=O)C(c2ccccc2)(c2ccccc2)N1 [PHENYTOIN],100 mg/kg

# Test system: Mus musculus
# Test: Anticonvulsant activity against pentylenetetrazole-induced seizures in Swiss albino mouse at 300 mg/kg, ip after 4 hrs by scPTZ test
# Type: functional, organism-based
# Parameters: dose 300 mg/kg
# Conditions: not given
# Method in brief: (§2)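 Male Swiss albino mice (18–25 g) were dosed i.p. at 30, 100 and 300 mg/kg, examined at 0.5 and 4 h. PTZ 85 mg/kg (CD97) was given and the animals were […]. Protection meant absence of any threshold convulsion, i.e. clonic spasm lasting at least 5 s. The value is the minimum dose active in half or more of the mice.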
row,Compound,Activity
1,CCCC(CCC)C(=O)O [VALPROIC ACID],inactive
2,O=C1NC(=O)C(c2ccccc2)(c2ccccc2)N1 [PHENYTOIN],inactive
3,CCC1(C)CC(=O)NC1=O (stereo not given) [ETHOSUXIMIDE],inactive

# Test system: Mus musculus
# Test: Anticonvulsant activity against maximal electroshock-induced seizures in Swiss albino mouse at 300 mg/kg, ip after 4 hrs by MES test
# Type: functional, organism-based
# Parameters: dose 300 mg/kg
# Conditions: not given
# Method in brief: (§3)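 Male Swiss albino mice (18–25 g) received compound i.p. at 30, 100 and 300 mg/kg. MES seizures were induced after 0.5 and 4 h, with a drop of 0.9% saline placed in the eye before the electrodes went on. Protection meant abolition of the hind-limb tonic extensor component. The tabulated value is the minimum dose protecting half or more of the mice.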
row,Compound,Activity
1,C/C(=N\NC(=O)Nc1nc2c(ccc3ccccc32)s1)c1ccccc1,inactive
2,COc1ccc(OC)c(/C=N/NC(=O)Nc2nc3c(ccc4ccccc43)s2)c1,inactive
3,CCCC(CCC)C(=O)O [VALPROIC ACID],inactive
4,O=C(N/N=C/c1ccccc1[N+](=O)[O-])Nc1nc2c(ccc3ccccc32)s1,inactive
5,O=C(N/N=C/c1ccccc1)Nc1nc2c(ccc3ccccc32)s1,inactive
6,CCC1(C)CC(=O)NC1=O (stereo not given) [ETHOSUXIMIDE],inactive

# Test system: Mus musculus
# Test: Anticonvulsant activity in ip dosed Swiss albino mouse assessed as minimum drug concentration required for inhibition of maximal electroshock-induced seizure in half or more of mouse after 0.5 hrs by MES test
# Type: functional
# Conditions: not given
# Method in brief: as §3
row,Compound,Activity
1,CCC1(c2ccccc2)C(=O)NC(=O)NC1=O [PHENOBARBITAL],100 mg/kg
2,COc1ccc(OC)c(/C=N/NC(=O)Nc2nc3c(ccc4ccccc43)s2)c1,300 mg/kg
3,O=C(N/N=C/c1ccc(Br)cc1)Nc1nc2c(ccc3ccccc32)s1,100 mg/kg
4,COc1cc(/C=N/NC(=O)Nc2nc3c(ccc4ccccc43)s2)ccc1O,300 mg/kg
5,O=C(N/N=C/c1ccccc1)Nc1nc2c(ccc3ccccc32)s1,300 mg/kg
6,O=C1NC(=O)C(c2ccccc2)(c2ccccc2)N1 [PHENYTOIN],30 mg/kg

# Test system: Mus musculus
# Test: Anticonvulsant activity in ip dosed Swiss albino mouse assessed as minimum drug concentration required for inhibition of pentylenetetrazole-induced seizures in half or more of mouse after 0.5 hrs by scPTZ test
# Type: functional
# Conditions: not given
# Method in brief: as §2
row,Compound,Activity
1,C/C(=N\NC(=O)Nc1nc2c(ccc3ccccc32)s1)c1ccccc1,300 mg/kg
2,CCC1(c2ccccc2)C(=O)NC(=O)NC1=O [PHENOBARBITAL],30 mg/kg
3,CCCC(CCC)C(=O)O [VALPROIC ACID],300 mg/kg
4,O=C(N/N=C/c1ccc(Br)cc1)Nc1nc2c(ccc3ccccc32)s1,100 mg/kg
5,COc1cc(/C=N/NC(=O)Nc2nc3c(ccc4ccccc43)s2)ccc1O,300 mg/kg
6,O=C(N/N=C/c1ccccc1[N+](=O)[O-])Nc1nc2c(ccc3ccccc32)s1,300 mg/kg
7,O=C(N/N=C/c1ccccc1)Nc1nc2c(ccc3ccccc32)s1,300 mg/kg
8,CCC1(C)CC(=O)NC1=O (stereo not given) [ETHOSUXIMIDE],300 mg/kg

# Test system: Rattus norvegicus
# Test: Anticonvulsant activity against pentylenetetrazole-induced seizures in Wistar albino rat at 50 mg/kg, po after 0.25 hrs by scPTZ test
# Type: functional, organism-based
# Parameters: dose 50 mg/kg
# Conditions: not given
# Method in brief: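 Male Wistar rats (100-125 g), compound given orally at 50 mg/kg, then challenged with scPTZ at 70 mg/kg. Absence of such a convulsion counted as protection. Groups of four rats were scored at 0.25, 0.5, 1 and 2 h as number protected out of four.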
row,Compound,Activity
1,CCC1(C)CC(=O)NC1=O (stereo not given) [ETHOSUXIMIDE],inactive

# Test system: Rattus norvegicus
# Test: Neurotoxicity in Wistar albino rat at 50 mg/kg, po by rotarod test
# Type: toxicity, organism-based
# Parameters: dose 50 mg/kg, route oral
# Conditions: in vivo
row,Compound,Activity
1,O=C(N/N=C/c1ccc(Br)cc1)Nc1nc2c(ccc3ccccc32)s1,Non-toxic

# Test system: Mus musculus
# Test: Neurotoxicity in Swiss albino mouse at 300 mg/kg, ip after 4 hrs by rotarod test
# Type: toxicity, organism-based
# Parameters: dose 300 mg/kg, route intraperitoneal
# Conditions: in vivo
# Method in brief: as §1
row,Compound,Activity
1,C/C(=N\NC(=O)Nc1nc2c(ccc3ccccc32)s1)c1ccccc1,Non-toxic
2,O=C(N/N=C/c1ccccc1Cl)Nc1nc2c(ccc3ccccc32)s1,Non-toxic
3,COc1ccc(OC)c(/C=N/NC(=O)Nc2nc3c(ccc4ccccc43)s2)c1,Non-toxic
4,CCCC(CCC)C(=O)O [VALPROIC ACID],Non-toxic
5,CCC1(C)CC(=O)NC1=O (stereo not given) [ETHOSUXIMIDE],Non-toxic

# Test system: Rattus norvegicus
# Test: Anticonvulsant activity against pentylenetetrazole-induced seizures in Wistar albino rat at 50 mg/kg, po up to 2 hrs by scPTZ test
# Type: functional, organism-based
# Parameters: dose 50 mg/kg
# Conditions: not given
# Method in brief: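 Male Wistar rats (100–125 g) were given compound orally at 50 mg/kg. They were challenged with scPTZ at 70 mg/kg at 0.25, 0.5, 1.0 and 2.0 h, and seizures were watched for. Protection meant absence of clonic spasm lasting at least 5 s. The score is the number of rats protected out of four.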
row,Compound,Activity
1,O=C(N/N=C/c1ccc(Br)cc1)Nc1nc2c(ccc3ccccc32)s1,Active

# Test system: Mus musculus
# Test: Antioxidant activity against PTZ-induced decrease in superoxide dismutase activity in Swiss albino mouse brain assessed as enzyme units per mg of protein causing 50% inhibition in NBT reduction rate at 100 mg/kg, ip administered 30 mins before PTZ challenge measured after 4 hrs
# Type: functional
# Conditions: route intraperitoneal
# Method in brief: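 Same mouse dosing: 100 mg/kg i.p. 30 min before PTZ 85 mg/kg, brains taken at 4 h. Total SOD was measured in the ethanol phase of an ethanol/chloroform (5:3) extract, as inhibition of NBT reduction by xanthine–xanthine oxidase. One unit gives 50% inhibition; activity is expressed per mg protein (Lowry). n=6, mean ± SEM.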
row,Compound,Activity
1,C1CCc2nnnn2CC1 [PENTYLENETETRAZOL],42
2,CCCC(CCC)C(=O)O [VALPROIC ACID],65
3,O=C(N/N=C/c1ccc(Br)cc1)Nc1nc2c(ccc3ccccc32)s1,60

# Test system: Mus musculus
# Test: Anticonvulsant activity against maximal electroshock-induced seizures in Swiss albino mouse at 300 mg/kg, ip after 0.5 hrs by MES test
# Type: functional, organism-based
# Parameters: dose 300 mg/kg
# Conditions: not given
# Method in brief: as §3
row,Compound,Activity
1,C/C(=N\NC(=O)Nc1nc2c(ccc3ccccc32)s1)c1ccccc1,inactive
2,O=C(N/N=C/c1ccccc1Cl)Nc1nc2c(ccc3ccccc32)s1,inactive
3,CCCC(CCC)C(=O)O [VALPROIC ACID],inactive
4,O=C(N/N=C/c1ccccc1[N+](=O)[O-])Nc1nc2c(ccc3ccccc32)s1,inactive
5,CCC1(C)CC(=O)NC1=O (stereo not given) [ETHOSUXIMIDE],inactive

# Test system: Mus musculus
# Test: Antioxidant activity against PTZ-induced lipid peroxidation in Swiss albino mouse brain assessed as malondialdehyde content per mg of protein at 100 mg/kg, ip preincubated for 30 mins before PTZ challenge measured after 4 hrs by TBARS assay
# Type: functional
# Conditions: route intraperitoneal
# Method in brief: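 Mice were dosed 100 mg/kg i.p. 30 min before PTZ 85 mg/kg, and brains were homogenized after 4 h. For TBARS, homogenate supernatant was heated with SDS, acetic acid and 0.8% thiobarbituric acid at 95 °C for 1 h. The product was extracted into n-butanol/pyridine and read at 532 nm. Results are pmol MDA/mg protein, n=6, mean ± SEM.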
row,Compound,Activity
1,C1CCc2nnnn2CC1 [PENTYLENETETRAZOL],418 pmol
2,CCCC(CCC)C(=O)O [VALPROIC ACID],216 pmol
3,O=C(N/N=C/c1ccc(Br)cc1)Nc1nc2c(ccc3ccccc32)s1,292 pmol

# Test system: Mus musculus
# Test: Anticonvulsant activity against pentylenetetrazole-induced seizures in Swiss albino mouse at 300 mg/kg, ip after 0.5 hrs by scPTZ test
# Type: functional, organism-based
# Parameters: dose 300 mg/kg
# Conditions: not given
# Method in brief: as §2
row,Compound,Activity
1,O=C(N/N=C/c1ccccc1Cl)Nc1nc2c(ccc3ccccc32)s1,inactive
2,COc1ccc(OC)c(/C=N/NC(=O)Nc2nc3c(ccc4ccccc43)s2)c1,inactive
3,O=C1NC(=O)C(c2ccccc2)(c2ccccc2)N1 [PHENYTOIN],inactive

# Test system: Mus musculus
# Test: Anticonvulsant activity in ip dosed Swiss albino mouse assessed as minimum drug concentration required for inhibition of pentylenetetrazole-induced seizures in half or more of mouse after 4 hrs by scPTZ test
# Type: functional
# Conditions: not given
# Method in brief: as §2
row,Compound,Activity
1,C/C(=N\NC(=O)Nc1nc2c(ccc3ccccc32)s1)c1ccccc1,300 mg/kg
2,O=C(N/N=C/c1ccccc1Cl)Nc1nc2c(ccc3ccccc32)s1,300 mg/kg
3,CCC1(c2ccccc2)C(=O)NC(=O)NC1=O [PHENOBARBITAL],30 mg/kg
4,O=C(N/N=C/c1ccc(Br)cc1)Nc1nc2c(ccc3ccccc32)s1,100 mg/kg
5,COc1cc(/C=N/NC(=O)Nc2nc3c(ccc4ccccc43)s2)ccc1O,300 mg/kg
6,O=C(N/N=C/c1ccccc1[N+](=O)[O-])Nc1nc2c(ccc3ccccc32)s1,300 mg/kg
7,O=C(N/N=C/c1ccccc1)Nc1nc2c(ccc3ccccc32)s1,300 mg/kg

# Test system: Mus musculus
# Test: Anticonvulsant activity in ip dosed Swiss albino mouse assessed as minimum drug concentration required for inhibition of maximal electroshock-induced seizure in half or more of mouse after 4 hrs by MES test
# Type: functional
# Conditions: not given
# Method in brief: as §3
row,Compound,Activity
1,O=C(N/N=C/c1ccccc1Cl)Nc1nc2c(ccc3ccccc32)s1,300 mg/kg
2,CCC1(c2ccccc2)C(=O)NC(=O)NC1=O [PHENOBARBITAL],30 mg/kg
3,O=C(N/N=C/c1ccc(Br)cc1)Nc1nc2c(ccc3ccccc32)s1,100 mg/kg
4,COc1cc(/C=N/NC(=O)Nc2nc3c(ccc4ccccc43)s2)ccc1O,300 mg/kg
5,O=C1NC(=O)C(c2ccccc2)(c2ccccc2)N1 [PHENYTOIN],30 mg/kg

# Reference: ChEMBL document CHEMBL1152833, “Synthesis of some novel N4-(naphtha[1,2-d]thiazol-2-yl)semicarbazides as potential anticonvulsants” (Eur J Med Chem, 2009)
